According to PMC8892239 (EFSA Journal, 2022):
Converted amounts (≈) assume the structure as drawn. “And” between values parts separate entries of the source, which are not always exact repeats. Equal entries are not always repeated. Where two headings read alike, the source gives them in different places.

Assays:
[1] = system: Chironomus riparius; test: Water-sediment test with spiked sediment, OECD 218, 28 days; type: in vivo; conditions: nominal
In short: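 GLP static 28-day Chironomus riparius water–sediment test per OECD 218. The sediment was spiked at 62.5, 125, 250, 500 and 1,000 mg/kg sediment DW (nominal).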

[2] = Forced degradation of EQ in compound feed; type: physicochemical
[3] = cited from earlier work; for Water solubility: ref EFSA, 2010
[4] = at 22°C; ref EFSA, 2010; cited from earlier work
[5] = system: Atlantic salmon; test: Tolerance study in Atlantic salmon; type: in vivo, Salmo salar L.
[6] = Oxygen bomb method, feed for sows
[7] = system: Eisenia andrei; test: Earthworm reproduction test, OECD 222; type: in vivo; conditions: 56 days, nominal
In short: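 GLP 56-day Eisenia andrei test per OECD 222. Eight nominal soil levels were used: 16, 29, 53, 95, 171, 309, 556 and 1,000 mg/kg soil DW. A solvent control was included. Four replicates per treatment, eight for the solvent control, 10 worms per replicate. Reproduction, mortality and growth were scored.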

[8] = system: dairy cows; test: 36-day feeding study with lactating cows; type: in vivo, Holstein cows; conditions: up to 10× the maximum recommended level, fed for 36 days
[9] = system: cattle for fattening; test: Tolerance study in cattle for fattening; type: in vivo, male Holstein calves
[10] = Antioxidant efficacy, storage of complete feed for chickens for fattening
[11] = system: Lumbriculus variegatus; test: Water-sediment test, OECD 225, 28 days; type: in vivo
In short: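 Lumbriculus variegatus test per OECD 225 in spiked artificial sediment, run for 28 days. Nominal levels were 18.8, 37.5, 75, 150, 300 and 600 mg/kg sediment DW, with four replicates each. An untreated control and a solvent control were run, six replicates each.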

[12] = system: Caenorhabditis elegans; test: Sediment toxicity test, ISO 10872, 96 h; type: in vivo
In short: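 GLP sediment test with Caenorhabditis elegans per ISO 10872. Sediment levels were 25.6, 64, 160, 400 and 1,000 mg/kg sediment DW, with four replicates per control and per concentration. Fertility, reproduction and growth were read 96 h after the nematodes were added.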

[13] = system: soil microflora; test: Nitrogen Transformation Test, OECD 216
In short: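 Soil nitrogen transformation test per OECD 216, assessed on day 28. An effect was judged as deviation from control, with 25% as the criterion. A maximum variation below 15% was the validity criterion.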

[14] = system: Beagle dogs; conditions: ref EFSA FEEDAP Panel, 2015, cited from earlier work
[15] = ref EFSA, 2010, cited from earlier work
[16] = system: laying hens; test: Tolerance study in laying hens; type: in vivo, HyLine Brown layers; conditions: 50 mg ethoxyquin/kg feed
[17] = system: Daphnia magna; test: 48-h semi-static acute toxicity test, OECD 202; type: in vivo; conditions: read-out: 48h EC50 (immobilization)
[18] = Residues of EQ and metabolites/TPs in piglet tissues; type: in vivo; conditions: piglets
[19] = system: Skeletonema pseudocostatum; test: Marine algal growth inhibition test, ISO 10253:2016; type: in vivo; conditions: read-out: ErC50
In short: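 Test concentrations were measured analytically at 0 and 72 h. Endpoints were expressed on the geometric mean of the measured concentrations. An EC50 was also predicted from the initially measured concentrations.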

[20] = at 25°C; ref EFSA, 2010; cited from earlier work
[21] = Residues of EQ and metabolites/TPs in cattle tissues; type: in vivo; conditions: for concentration at 42 days: Holstein, bovine, oral, 50 mg EQ/kg complete feed; for residue in muscle, highest value: LOQs as above
[22] = Stability of EQ in complete feed for chickens for fattening; type: physicochemical; conditions: 50, 150 or 500 mg EQ/kg feed
[23] = Antioxidant efficacy, storage of complete feed for sows; conditions: for peroxide value after 3 months of storage: basal feed 47.3 meq O2/kg fat
[24] = 5,000 mg/kg feed (EQ4), 90 days
[25] = 10,000 mg/kg feed (EQ5), 90 days
[26] = control feed (0 mg EQ/kg), 42 days, mean ± SD, LOQs as above

What does the source list for CCOc1ccc2c(c1)C(C)=CC(C)(C)N2 [EQ, 6‐ethoxy‐1,2‐dihydro‐2,2,4‐trimethylquinoline]?
EC10 development rate [1]: > 250 mg/kg sediment DW; NOEC development rate [1]: 125 mg/kg sediment DW; NOEC emergence rate [1]: 250 mg/kg sediment DW; share of the lost EQ identified as DMEQ, EQI and EQDM ([2]; H2O2): around 56%; EQ oxidised ([2]; H2O2, after 4 h): 83%; EQ oxidised ([2]; H2O2, spontaneously): 75%; Water solubility ([3]; pH 5, 20°C): 101 µg/mL; Water solubility ([3]; pH 7, 20°C): 60 µg/mL; Solubility at pH 7 (input for PEC) ([3]; pH 7): 60 mg/L; Water solubility ([3]; pH 9, 20°C): 70 µg/mL; Dissociation constant [4]: 4.56 at 22 °C; condition factor ([5]; 5,000 mg/kg feed (EQ4)): 1.3 g/mL; daily feed intake ([5]; 5,000 mg/kg feed (EQ4)): 2.9 g/fish per day; specific growth rate ([5]; 5,000 mg/kg feed (EQ4)): 0.8 % bw per day; total feed intake ([5]; 5,000 mg/kg feed (EQ4)): 255 g/fish; bw gain [5, 24]: 276 g; final bw [5, 24]: 537 g; condition factor ([5]; 10,000 mg/kg feed (EQ5)): 1.1 g/mL; daily feed intake ([5]; 10,000 mg/kg feed (EQ5)): 1.1 g/fish per day; final salmon length ([5]; 10,000 mg/kg feed (EQ5)): 29 cm; specific growth rate ([5]; 10,000 mg/kg feed (EQ5)): 0.1 % bw per day; total feed intake ([5]; 10,000 mg/kg feed (EQ5)): 100 g/fish; bw gain [5, 25]: 38 g; final bw [5, 25]: 301 g; mortality ([5]; up to 10,000 mg/kg feed, 90 days): No fish died; protection factor ([6]; 25 mg ethoxyquin/kg feed (EQ25)): 1.50; protection factor ([6]; 50 mg ethoxyquin/kg feed (EQ50)): 1.78; LC50 (mortality) [7]: 693 mg test item/kg soil DW; NOEC for biomass [7]: ≥ 556 mg test item/kg soil DW; NOEC for mortality [7]: 556 mg test item/kg soil DW; NOEC for reproduction [7]: 171 mg test item/kg soil DW; effect on performance parameters [8]: had no influence on the performance parameters; margin of safety ([9]; 50 mg ethoxyquin/kg feed): 10; gamma-glutamyl transpeptidase ([9]; 1× (50 mg/kg feed), 42 days): 22.4 µ/L; platelet count ([9]; 1× (50 mg/kg feed), 42 days): 452000 µL⁻¹; platelet count ([9]; 3× (150 mg/kg feed), 42 days): 394000 µL⁻¹; platelet count ([9]; 10× (500 mg/kg feed), 42 days, p = 0.01 to the control): 264000 µL⁻¹; loss of EQ content in feed after 3 months ([10]; 25–30°C, 55–65% RH, EQ = 50 mg EQ/kg feed (EQ50)): approximately 40%; range in which considered an efficacious antioxidant in feed ([10]; Panel's overall conclusion): 25–50 mg/kg complete feed; EC10 for total number of worms/reproduction and total biomass per replicate [11]: 148 mg test item/kg sediment DW and 148 ^* mg test item/kg sediment DW; NOEC for total number of worms and reproduction [11]: 150 mg test item/kg sediment DW; mortality ([11]; 300 mg/kg sediment DW): 50%; mortality ([11]; 600 mg/kg sediment DW): 100%; EC10 for fertility and growth [12]: > 1,000 mg/kg sediment DW; EC10 for reproduction [12]: 727 mg/kg sediment DW; NOEC for fertility, reproduction and growth [12]: 400 mg/kg sediment DW; deviation from control ([13]; day 28, 10.70 mg test item/kg soil DW): < 25%; effect on soil nitrogen transformation ([13]; day 28, highest tested concentration 10.70 mg test item/kg soil DW): no adverse effects; lowest NOAEL ([14]; dogs, based on hepatocellular necrosis): 2 mg/kg bw per day; maximum potentially safe concentration in feeds for dogs [14]: 11 mg/kg complete feed; Octanol/water partition coefficient (log Kow 25°C) ([15]; pH 5): 3.18; Octanol/water partition coefficient (log Kow 25°C) ([15]; pH 7): 3.39; Octanol/water partition coefficient (log Kow 25°C) ([15]; pH 9): 3.19; margin of safety [16]: 10 ×; EC50 [17]: 2.48 µg/mL (≈ 11.4 µM); residue in kidney ([18]; control feed (0 mg EQ/kg), 42 days, mean ± SD, LOQs 1.5 to 2 µg EQ, EQDM, metabolite A/kg, 0.5 µg EQI/kg): ˂ LOQ^( ^b ^); residue in muscle [18, 26]: ˂ LOQ; residue in subcutaneous fat [18, 26]: ˂ LOQ; residue in muscle ([18]; feed with 50 mg EQ/kg for 42 days, LOQs 1.5 to 2 µg EQ, EQDM, metabolite A/kg, 0.5 µg EQI/kg): ˂ LOQ; EC50 [19]: 3.3 µg/mL (≈ 15.2 µM); Vapour pressure [20]: 3.46 × 10^–2 at 25 °C Pa; concentration at 42 days ([21]; kidney, residue in kidney, highest value, cattle, 50 mg EQ/kg complete feed for 42 days, LOQs 1.5–2 µg EQ, EQDM, metabolite A/kg, 0.5–1 µg EQI, DHEQ/kg): 19.9 ng/g; concentration at 42 days ([21]; liver): 34 ng/g; residue in muscle, highest value ([21]; cattle, 50 mg EQ/kg complete feed for 42 days): ˂ LOQ; residue in muscle, highest value ([21]; cattle, control (0 mg EQ/kg feed), 42 days): ˂ LOQ; EQ losses ([22]; after 90 days at 40°C, 75% RH): about 80%; EQ losses ([22]; after 90 days, ambient conditions): 30–50%; EQ content after 3 months of storage ([23]; 25 mg EQ/kg feed (EQ25)): completely disappeared; peroxide value after manufacturing ([23]; 25 mg EQ/kg feed (EQ25)): 0.89 meq O2/kg fat; peroxide value after 3 months of storage ([23]; 25 mg EQ/kg feed (EQ25)): approx. 23.8; peroxide value after manufacturing ([23]; 50 mg EQ/kg feed (EQ50)): 1.36 meq O2/kg fat; reduction of EQ after 3 months of storage ([23]; 50 mg EQ/kg feed (EQ50)): approx. 80%; peroxide value after 3 months of storage ([23]; 50 mg EQ/kg feed (EQ50)): ~13.6
